Hits are enriched below; roughly 2.3% of the tested compounds scored in any of these assays.
MC4R antag cAMP: MC4R antagonists of cAMP signaling, primary screen, cell-based, TR-FRET, antagonist arm of biased-ligand search. inhibition, % at 6.5 µM. Melanocortin receptor 4 (Homo sapiens), P32245. MC4R-expressing cells, MTII-stimulated cAMP, LANCE TR-FRET. 0.48% of 360,000 active;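 active = inhibition above its plate's cutoff, the mean of tested wells on that plate plus 3 SD, cut at about 29% in these data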
Target sequence (P32245 whole entry, looked up): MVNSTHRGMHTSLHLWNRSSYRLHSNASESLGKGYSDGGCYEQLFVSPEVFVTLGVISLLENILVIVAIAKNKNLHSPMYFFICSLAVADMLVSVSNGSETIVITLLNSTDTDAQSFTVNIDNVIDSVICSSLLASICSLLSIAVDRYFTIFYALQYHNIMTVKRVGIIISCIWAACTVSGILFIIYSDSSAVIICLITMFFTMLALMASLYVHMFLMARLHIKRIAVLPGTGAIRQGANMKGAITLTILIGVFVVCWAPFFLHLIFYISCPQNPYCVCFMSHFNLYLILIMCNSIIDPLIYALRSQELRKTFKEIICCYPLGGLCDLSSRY
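Material: U2OS-MC4R stable cell line | Reagent: Melanotan II challenge after compound preincubation | Doses: One concentration, 6.5 µM nominal | Incubation: 30-min compound preincubation, 1-h Melanotan II challenge, 1-h detection, room temperature | Signal: TR-FRET cAMP assay | Replicates: One well per compound, no replicates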
MsrA inh: bovine MsrA enzyme inhibitors, primary screen, biochemical, absorbance, HTS. Methionine sulfoxide reductase A (Bos taurus). purified bovine MsrA, absorbance read-out. inhibition, % at 15.5 µM. 0.75% of 360,000 active. AID 651718, 2012
bovine MsrA act: bovine MsrA enzyme activators, primary screen, biochemical, absorbance, HTS; purified bovine MsrA, absorbance read-out; AID 602163, 2012; 0.3% of 360,000 active; activation, % at 10.6 µM; in the data active = activation above about 7.5%
MC4R barr agon: MC4R agonists recruiting beta-arrestin, primary screen, cell-based, luminescence, agonist arm of biased-ligand search. activation, % at 8.9 µM. Melanocortin receptor 4 (Homo sapiens), P32245. 0.98% of 360,000 active. U2OS MC4R beta-arrestin complementation; percent of melanotan II response, DMSO zero;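 active = activation above a per-plate cutoff, the mean activation of sample wells on that plate plus 3 SD, cut at about 8% in these data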
MsrA inh confirm: bovine MsrA inhibitors, retest, confirmation, biochemical, absorbance, HTS. shares compounds with MsrA inh. purified bovine MsrA, absorbance read-out. inhibition, % at 15.5 µM. 41% of 2,300 active. AID 651822, 2012;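 also: coupled to thioredoxin reductase with NADPH and selenocystamine and DMSO as substrate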
Of the large screens only hits and unclear results are named; the others gave an inactive call (follow-up assays come after a bar, where shown). Rule as the data show it, unless noted: active = inhibition above about 4.5%; inactive = the rest.

NC(=S)N/N=C/c1ccc(/C=N/NC(N)=S)cc1	MsrA inh 10.0 | MsrA inh confirm 9.0
O=C(NC(=S)Nc1ccccn1)c1ccc(-c2ccccc2)cc1	none
CCS(=O)(=O)c1nn2c(N)c(/C=C3/C=CC(=O)C(OC)=C3)c(=O)nc2s1	MsrA inh 4.7 | MsrA inh confirm inactive
O=C(Cn1nnc(-c2ccccc2)n1)N1CCN(S(=O)(=O)c2ccc(Cl)cc2)CC1	none
CCOc1ccc(C(=O)Nc2ccc3c(c2)OCO3)cc1OCC	none
Cc1ccc(/C=N/NC(=O)c2nnn(-c3nonc3N)c2CSc2ccccc2)o1	none
CCOC(=O)CSc1nnc(-c2ccccc2)o1	none
COC(=O)C1=C(C)NC2=C(C(=O)CCC2)C1c1cn(Cc2ccc(Cl)cc2Cl)nc1-c1ccccc1 (stereo unspecified)	none
Cc1cccc(N2C(=O)SC(N(C)c3ccccc3)C2=O)c1 (stereo unspecified)	none
CC(=O)Nc1ccc(NC(=O)CNC(=O)c2sc3ccccc3c2Cl)cc1	none
CN(C)c1ccc(/C=N/NC(=O)CCc2c[nH]c3ccccc23)cc1	MsrA inh 5.5 | MsrA inh confirm inactive
COc1cc(-c2cnc3c(NC(C)=O)cc(-c4ccc(N5CCN(C)CC5)cc4)cn23)cc(OC)c1OC	none
Cc1nc(N2CCOCC2)sc1C=O	MsrA inh 6.6 | MsrA inh confirm inactive
COc1cc(OC)c(OC)cc1/C=N/NC(=O)c1cnccn1	MsrA inh 6.2 | MsrA inh confirm inactive
O=C(CNC(=O)c1ccccc1F)N/N=C/c1cccs1	none
CCOC(=O)/C(=N\Nc1ccccc1Cl)N1CCN(C)CC1	none
CCN(CC)c1ccc(/C=N/NC(=O)Cc2cccs2)c(O)c1	MsrA inh 6.2 | MsrA inh confirm inactive
Cc1ccc2c(c1)C(=O)C(=O)N2Cc1ccc(C(F)(F)F)cc1	none
COc1ccc(C2C(C(=O)OCC(=O)N3CCCCC3)CCC(=O)N2c2ccc(OC)cc2)cc1 (stereo unspecified)	none
Cc1cc(C)nc(N/N=C/c2sccc2C)n1	MsrA inh 5.3 | MsrA inh confirm inactive
CC(=O)c1ccc(NC(=S)N2CCN(CCO)CC2)cc1	none
CCOc1ccccc1/C=N\Nc1cnn(Cc2ccccc2)c(=O)c1Cl	none
CC(=O)Nc1ccccc1Sc1ccccc1	none
COc1ccc(C(=O)NCC(=O)N/N=C/C(C)=C/c2ccco2)cc1OC	MsrA inh 6.6 | MsrA inh confirm inactive
COc1cccc2cc(C(=O)Oc3ccc(NC(C)=O)cc3)c(=O)oc12	MsrA inh 4.7 | MsrA inh confirm inactive
Cc1cccc(C)c1N1CCN(c2n[nH]c(N)n2)CC1	none
O=C(/C=C\c1cccs1)c1c(O)ccc2ccc(=O)oc12	MsrA inh 5.4 | MsrA inh confirm 6.3
CN(C)c1ccc(/C=N/NC(=O)c2ccccc2Cl)cc1	MsrA inh 6.3 | MsrA inh confirm 5.0
COc1cc2c(cc1O)CC[n+]1cc3c(OC)c(OC)ccc3cc1-2	MsrA inh 5.2 | MsrA inh confirm inactive
CN(C)c1ccc(/C=N/NC(=O)CNC(=O)c2ccncc2)cc1	MsrA inh 5.1 | MsrA inh confirm 5.1
C/C(CCC(=O)O)=N/Nc1ccc([N+](=O)[O-])cc1[N+](=O)[O-]	MsrA inh 13.3 | MsrA inh confirm 9.8
CCC1(c2ccccc2)NC(=O)N(CC(=O)N(C)CC(=O)Nc2cccc(OC)c2)C1=O (stereo unspecified)	none
COc1ccc(/C=C(\NC(=O)c2ccccc2)C(=O)N/N=C/c2ccncc2)cc1	MsrA inh 5.0 | MsrA inh confirm 6.0
COc1cccc(-c2cnc3c(NC=O)cc(-c4ccncc4)cn23)c1	none
CCN(c1ccc(OC)cc1)S(=O)(=O)c1cc(-c2cc(C)no2)ccc1C(C)C	none
CCCC(CCC)=NNc1ccc(S(=O)(=O)Nc2ccccc2OC)cc1[N+](=O)[O-]	none
COc1ccc(C(=O)N=c2sccn2C)cc1	MsrA inh 5.8 | MsrA inh confirm inactive
CC1C(=O)N(Cc2ccc([N+](=O)[O-])cc2)c2ccccc2N1C(=O)c1c(F)cccc1F (stereo unspecified)	none
O=C(NC(=S)Nc1ccc(S(=O)(=O)N2CCCC2)cc1)c1cccs1	none
CCN(CC)c1ccc(C2NCC(c3ccc([N+](=O)[O-])cc3)O2)cc1 (stereo unspecified)	MsrA inh 5.3 | MsrA inh confirm 4.7
COc1ccc(S(=O)(=O)Nc2cc(Sc3ncn[nH]3)c(O)c3ccccc23)cc1	MsrA inh 63.6 (no result: MC4R antag cAMP, bovine MsrA act, MC4R barr agon) | MsrA inh confirm inactive
Cn1cnc2c(N/N=C/c3cccs3)ncnc21	MsrA inh 5.2 | MsrA inh confirm 6.9
COc1ccc2cc(S(=O)(=O)c3ccccc3)c(=O)oc2c1	MsrA inh 5.3 | MsrA inh confirm inactive
COc1ccccc1Nc1ncnc2c1cnn2-c1cccc(C)c1	none
COc1ccccc1NC=C1C(=O)OC(C)(C)OC1=O	MsrA inh 5.5 | MsrA inh confirm inactive
CC(=C1SC(=S)NC1=O)c1ccc(Cl)c(O)c1	none (no result: MC4R antag cAMP, bovine MsrA act, MC4R barr agon)
COc1ccccc1/C=C/C=N/NC(=O)c1ccncc1	MsrA inh 9.0 | MsrA inh confirm 5.0
COc1cc(CNC(=O)CCCC/C=C/C(C)C)ccc1O	none
CCOC(=O)C1=C(C)NC2=C(C(=O)CCC2)C1c1cn(Cc2ccc(Cl)cc2Cl)nc1-c1ccccc1 (stereo unspecified)	MsrA inh 4.7 | MsrA inh confirm inactive
Cc1cc(C)nc(N=Nc2c(O)n(Cc3ccc(Cl)cc3)c3ccccc23)n1	none
O=C(c1cccc(Cl)c1)N1CCN(C(=O)c2ccco2)CC1	none
O=C(Nc1ccc([N+](=O)[O-])cn1)c1ccc(Br)o1	MsrA inh 5.6 | MsrA inh confirm inactive
CC1CCN(S(=O)(=O)c2ccc(C(=O)Nc3nnc(-c4ccco4)o3)cc2)CC1	none
N=c1sccn1CC(=O)Nc1ccc(S(N)(=O)=O)cc1	none
COc1c(F)cccc1C1=CC(=O)C[C@H](c2ccc3c(c2)OCO3)C1	MsrA inh 7.1 | MsrA inh confirm inactive
CC(=NCCCn1ccnc1)C1=C(O)c2ccccc2C1=O	none
CCOc1ccc(C(=O)Nc2cccc(NC(=O)c3cccs3)c2)cc1[N+](=O)[O-]	none
O=Cc1c(-c2ccccc2)nc2ccccn12	MsrA inh 13 | MsrA inh confirm 10
CN(N=Cc1ccc(N(C)C)cc1)C(=O)c1ccccc1N	MsrA inh 5.3 (no result: MC4R antag cAMP, bovine MsrA act, MC4R barr agon) | MsrA inh confirm inactive
CN1/C(=C/C=N/n2cnnc2)C(C)(C)c2ccccc21	MsrA inh 4.8 | MsrA inh confirm inactive
Cc1ccc(/C=N/Nc2ccc(Cl)nn2)cc1	none
CC1Sc2ccc(C#N)cc2N(Cc2cccc(C(F)(F)F)c2)C1=O (stereo unspecified)	MsrA inh 5.4 | MsrA inh confirm inactive
COc1cc(/C=N/N=C(\N)c2nonc2N)cc(OC)c1O	none
COc1cc(OC)c(/C=N/NC(N)=S)cc1Br	MsrA inh 5.3 | MsrA inh confirm inactive

Compound activity (PubChem)
